# Measurements as given in PubChem BioAssay AID504414 (Broad Institute, 2011).
# In all, about 330,000 compounds went through this assay and about 55 (0.02%) were called active.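 The calls were made as follows: active = highest replicate inhibition of at least 40%; inactive = the rest.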 The sample as a whole holds a higher share of actives than the screen did.
# Target: Golgi-associated PDZ and coiled-coil motif-containing protein (Homo sapiens) (UniProt Q9HD26)
# Assay: disruption of CAL PDZ-reporter peptide interaction – biochemical, fluorescence polarization, Cer-tagged CAL PDZ, HTS, primary screen (AID 504414);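 also: plate controls were DMSO neutral control wells for no effect and unlabeled competitor peptide control wells for full effect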
# Settings: purified CAL PDZ, TMR-peptide fluorescence polarization, 1 h; at 20 µM; hits give high values
# How it was run: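 System: tagged CAL PDZ domain. Schedule: 1 h room-temperature incubation prior to read. Signal: fluorescence polarization (mP). Measure: percent inhibition from loss of millipolarization.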
row,SMILES,inhibition
1,CSCCNC(=O)c1ccc2nc(Cc3ccccc3F)oc2c1,0.068% (inactive)
2,COc1ccccc1NC(=S)N1CCN(C(c2ccccc2)c2ccccc2)CC1,0.312% (inactive)
3,COc1ccc(-n2c(O)c(C=NCC(c3ccco3)N3CCCC3)c3ccccc3c2=O)cc1OC (centres undefined),-2.24% (inactive)
4,CCCCCCCCCCOC(=O)C[N+](C)(C)CC1CCCCC1O (centres undefined),-1.83% (inactive)
5,Cc1ccccc1/[N+]([O-])=C/c1ccncc1,-1.06% (inactive)
6,CCOC(=O)N1CCN(S(=O)(=O)N2CCCC(C(=O)NCCCN3CCC(C)CC3)C2)CC1 (centres undefined),-1.6% (inactive)
7,CCn1nc(C(=O)Nc2ccc(N3CCOCC3)cc2)c2ccccc2c1=O,-1.35% (inactive)
8,CC(C)(C)C(=O)Nc1ccc(-c2cn3cccnc3n2)cc1,-1.11% (inactive)
9,Cc1cccc(NC(=O)c2ccc(OCC(=O)NCc3ccccc3)cc2)c1C,0.0994% (inactive)
10,O=C(O)C1C2C=CC(O2)C1C(=O)Nc1ccccn1 (centres undefined),0.325% (inactive)
11,Clc1cc(-c2ccc(/C=N/n3cnnc3)o2)ccc1Br,-4.91% (inactive)
12,Cc1sc2ncn(CC(=O)NCCN(C)C)c(=O)c2c1S(=O)(=O)N1CCC(C)CC1,-1.98% (inactive)
13,CCOc1ccc(N(CC(=O)Nc2cccc(OC)c2)S(C)(=O)=O)cc1,0.31% (inactive)
14,O=C(O)c1ccc(-n2nc(-c3ccccc3)c3ccccc3c2=O)cc1,-0.73% (inactive)
15,CCN(C(=O)Cc1nc(N)n[nH]1)C1(C(=O)Nc2ccccc2)CCCCC1,-0.615% (inactive)
16,CN(C)c1ccc(CNC2C3CC4CC(C3)CC2C4)cc1 (centres undefined),-1.31% (inactive)
17,CN(C)S(=O)(=O)Oc1ccccc1C(=O)Nc1ccccc1Cl,-2.53% (inactive)
18,Cc1ccc(CNC(=O)C(=O)c2cn(CC(=O)N3CCOCC3)c3ccccc23)cc1,-0.774% (inactive)
19,Cc1onc(-c2c(F)cccc2Cl)c1C(=O)N(C)CC(=O)Nc1cccc(F)c1,-1.86% (inactive)
20,Cc1ccc(NC(=O)CN2C(=O)NC(C)(c3ccc(Cl)cc3)C2=O)c(Br)c1 (centres undefined),-4.23% (inactive)
21,C[C@@H]1C(c2ccc(F)cc2)=NN(c2ccc(Br)cc2)[C@H]1C(=O)N1CCOC1=O,-0.314% (inactive)
22,CC(C)NC(=O)COCc1cc(-c2ccc3c(c2)OCO3)on1,0.0991% (inactive)
23,CC(=O)CCS(=O)(=O)c1ccc(C)c(C)c1,0.503% (inactive)

row,SMILES,inhibition
1,CCC(C)Sc1nc2c(cnn2-c2ccc(F)cc2)c(=O)[nH]1 (centres undefined),-0.979% (inactive)
2,CC(=O)c1c(O)cc2n(c1=O)-c1ccc(Cl)cc1C2(C)C,-2.37% (inactive)
3,Cc1cc(-n2cnc(-c3cn(C)nc3C)n2)no1,-0.598% (inactive)
4,O=C(NNS(=O)(=O)c1ccc(F)cc1)c1cnccn1,-2.25% (inactive)
5,CN(C)S(=O)(=O)c1ccc(N/C=C(\[N+](=O)[O-])S(=O)(=O)c2ccccc2)cc1,0.264% (inactive)
6,COc1ccc(-c2c(C)nn3c(N4CCC(C(=O)N5CCCCC5)CC4)cc(C)nc23)cc1OC,0.851% (inactive)
7,Cc1cccc(-n2nc3c(c2NC(=O)c2cc4ccccc4o2)CS(=O)(=O)C3)c1,-2.7% (inactive)
8,Cc1ccc(NC(=O)C2CC2c2ccccc2)cc1 (centres undefined),-0.307% (inactive)
9,O=C(CCl)NNc1cccc(Cl)n1,-0.466% (inactive)
10,CC(=O)c1ccc(NC(=O)C(C)OC(=O)c2ccc(NS(=O)(=O)c3ccc4[nH]c(=O)[nH]c4c3)cc2)cc1 (centres undefined),1.56% (inactive)
11,COc1ccc(CCNC(=O)c2nnc(CS(=O)(=O)c3ccccc3)o2)cc1OC,1.25% (inactive)
12,CC(C)=CCCC1(C)C=Cc2c(ccc3c2[nH]c2cc(O)c(C)cc23)O1 (centres undefined),0.0711% (inactive)
13,Cc1ccn2c(c1)nc(=O)c1cc(S(=O)(=O)N3CCC(C)CC3)ccc12,-0.295% (inactive)
14,CC(OC(=O)c1ccc(-n2cnnn2)cc1)C(=O)NCc1ccccc1 (centres undefined),-0.615% (inactive)
15,CCc1cccc(NC(=S)N(CCN(C)C)C2CCN(C(C)C)CC2)c1,-0.435% (inactive)
16,CCN(C(=O)COC(=O)/C=C/c1nc2ccccc2s1)C1CCS(=O)(=O)C1 (centres undefined),0.0609% (inactive)
17,O=C(NCCCN1CCCC1=O)c1cccc(S(=O)(=O)NCc2ccccc2)c1,-2.23% (inactive)
18,C=CCOc1c2ccc(C(=O)N(CC)c3ccc(OC)cc3)cc2nn1C,-0.978% (inactive)
19,CC(=O)C1=C(C)NC2=C(C(=O)CC(C)(C)C2)C1C (centres undefined),-0.554% (inactive)
20,COc1cc(NC(=O)c2cccs2)ccc1NC(=O)c1ccccc1Cl,52% (active)
21,Cc1ccc(N(CC(=O)NC2CCCCC2)C(=O)CCCC(=O)Nc2ccccn2)c(C)c1,0.671% (inactive)
22,CCc1ccc(OCC(=O)OC(C)C(=O)NC2CC2)cc1 (centres undefined),-0.543% (inactive)
23,COc1ccc(-c2cc(C(=O)N(C)CC(=O)Nc3ccccc3Cl)c3ccccc3n2)cc1OC,-0.623% (inactive)

row,SMILES,inhibition
1,COc1cc(-c2nc(S(=O)(=O)c3ccc(Cl)cc3)c(N(C)C)o2)cc(OC)c1OC,-0.274% (inactive)
2,S=c1[nH]cc(-c2ccc(Cl)cc2)n1-c1ccccc1,-1.13% (inactive)
3,CCC1([N+](=O)[O-])COC(c2ccc(C)cc2)OC1 (centres undefined),-0.14% (inactive)
4,COCCN(C(=S)Nc1ccccc1OC)C1CCN(C(C)C)CC1,61.8% (active)
5,O=c1[nH]oc(O)c1-c1ncc(C(F)(F)F)cc1Cl,-0.466% (inactive)
6,CN(C)C(=O)CCc1ccc2c3c([nH]c2c1)[C@]1(C)[C@@H](C(=O)N2CCCCC2)C[C@H](CC(=O)NCCC2=CCCCC2)C(=O)N1CC3,-0.602% (inactive)
7,CCCCCc1nnc(NC(=O)c2ccc(=O)n(C)n2)s1,176% (active)
8,COc1cc(C2C3C(=O)N(c4ccccc4)C(=O)C3ON2c2ccccc2)ccc1O (centres undefined),-0.569% (inactive)
9,NS(=O)(=O)c1ccc(CCNC(=O)c2ccc(Cl)c(S(=O)(=O)N3CCCCCC3)c2)cc1,-0.205% (inactive)
10,Cc1nc(CN(C)C(=O)CC2C(=O)NCCN2Cc2ccc(F)cc2)cs1 (centres undefined),-1.72% (inactive)
11,CC(=O)Nc1ccc(-c2cn3cccnc3n2)cc1,-1.06% (inactive)
12,Cc1ccnc(NC(=O)C2CCN(S(=O)(=O)c3c(C)c(C)cc(C)c3C)CC2)c1,-2.34% (inactive)
13,COc1cc2ccccc2cc1C(=O)Nc1ccc(NC(=O)c2cccs2)cc1,-1.38% (inactive)
14,CC(C(=O)N(C)CC(=O)Nc1ccccc1C(F)(F)F)N1C(=O)c2ccccc2C1=O (centres undefined),-0.0605% (inactive)
15,CC(=O)c1nc(N2C(=O)C3CC=C(C)CC3C2=O)sc1C (centres undefined),-0.266% (inactive)
16,COc1cccc2c(C)c(C(=O)O)[nH]c12,-0.62% (inactive)
17,CC(C)NC(=O)Nc1cccc2c1O[C@H](CN(C)S(=O)(=O)c1cccs1)[C@@H](C)CN([C@H](C)CO)C2=O,-1.8% (inactive)
18,CCOc1ncccc1C(=O)N(CC)CC(=O)Nc1ccc(NC(C)=O)cc1,-1.13% (inactive)
19,O=C(/C=C/Nc1ccc(S(=O)(=O)Nc2cnc3ccccc3n2)cc1)c1cccnc1,-1.99% (inactive)
20,Nn1c(SCc2ccccc2)nnc1C1CCCCC1,-0.356% (inactive)
21,CN1CCN(CC(O)COCc2ccc3c(c2)OCO3)CC1 (centres undefined),0.909% (inactive)
22,COc1c(C)cc(C(=O)C2CCCN(S(=O)(=O)c3c(C)noc3C)C2)cc1C (centres undefined),-2.46% (inactive)
23,CCOC(=O)C1Sc2[nH]c(=O)sc2C(c2ccc(Cl)cc2)C1C(=O)OCC (centres undefined),0.946% (inactive)

row,SMILES,inhibition
1,COc1ccccc1-n1ccnc(SCC(=O)NC2CCCCC2)c1=O,-0.307% (inactive)
2,Cn1cc(CCC(=O)N2CCCC(C(=O)c3ccc(C(C)(C)C)cc3)C2)cn1 (centres undefined),-1.53% (inactive)
3,CCOc1cc(CNCCN(C)C)c(Cl)cc1OCC(=O)NCCc1ccccc1,-2.91% (inactive)
4,CCOC(=O)C1Cn2c(nc3c(c2=O)C(C)(CC)Cc2ccccc2-3)S1 (centres undefined),-2.98% (inactive)
5,CSCC[C@H](NC(=O)NCc1cccs1)C(=O)O,1.04% (inactive)
6,Cc1cc(-c2csc(N)n2)c(C)n1-c1ccccc1,-2.46% (inactive)
7,COc1ccccc1N(CC(=O)NC1CCCC1)C(=O)C1(C)CC(=O)N=C2C=CC(C)=CN21 (centres undefined),-1% (inactive)
8,COc1ccccc1C(=O)COC(=O)CNS(=O)(=O)c1ccc(NC(C)=O)cc1,-3.17% (inactive)
9,CC(C)(C)C(=O)N(Cc1ccccc1)c1ccccn1,0.0459% (inactive)
10,COc1ccc(-n2nc(C(=O)NCC(=O)N3CCC(C(N)=O)CC3)c3ccccc3c2=O)cc1OC,0.6% (inactive)
11,Cc1ccccc1N1C(=O)C2ON(c3ccccc3)C(c3ccncc3)C2C1=O (centres undefined),-1.2% (inactive)
12,Cc1cccc(OCCNC(=S)NC(=O)c2cccnc2)c1,-1.24% (inactive)
13,O=C1CSc2ccc(S(=O)(=O)NCc3ccccc3)cc2N1,-0.383% (inactive)
14,COc1ccc(N2CCN(C(=O)c3ccc(N4CCCCS4(=O)=O)cc3)CC2)cc1,-1.77% (inactive)
15,Cc1ccc(S(=O)(=O)N(CC(O)CN2C(=O)NC(C)(C)C2=O)c2cccc([N+](=O)[O-])c2)cc1 (centres undefined),-1.82% (inactive)
16,CC(C)(C)c1cc(=O)n2c(nc3ccccc32)[nH]1,-2.22% (inactive)
17,Cc1cc(C)n(CC(C)NCc2c(C(=O)N3CCOCC3)nc3c(C)cccn23)n1 (centres undefined),0.659% (inactive)
18,O=C(/C=C/c1ccccc1[N+](=O)[O-])OCC(=O)N1CCCC1,-0.608% (inactive)
19,CN1/C(=c2/s/c(=C3/C(=O)N(c4ccccc4)NC3=Nc3ccccc3)n(C)c2=O)C(C)(C)c2ccccc21,0.46% (inactive)
20,CN(CC(O)COc1ccc(S(=O)(=O)N2CCOCC2)cc1Cl)C1CCCCC1 (centres undefined),-0.337% (inactive)
